In the library only some 2.1% were active in any assay of this set; here they are far more common.
MEX-5 binding: MEX-5 zinc finger RNA-binding disruptors – biochemical, C. elegans, fluorescence polarization, MLPCN library, primary screen | MEX-5/FITC-TCR2 RNA binding; hits give low values | activity score (negative = inhibition of binding), % at 10 µM | 300,000 compounds, 0.38% hits | AID 1832, 2009 | Zinc finger protein mex-5 (Caenorhabditis elegans), Q9XUB2;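 active = inhibition past about -25% in most replicates, and total fluorescence under double the plate's negative control median, limit read from the data; inconclusive = replicates evenly split on the limit, or fluorescence at least double controls; inactive = too little inhibition in most replicates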
Target sequence (Q9XUB2 whole entry, looked up): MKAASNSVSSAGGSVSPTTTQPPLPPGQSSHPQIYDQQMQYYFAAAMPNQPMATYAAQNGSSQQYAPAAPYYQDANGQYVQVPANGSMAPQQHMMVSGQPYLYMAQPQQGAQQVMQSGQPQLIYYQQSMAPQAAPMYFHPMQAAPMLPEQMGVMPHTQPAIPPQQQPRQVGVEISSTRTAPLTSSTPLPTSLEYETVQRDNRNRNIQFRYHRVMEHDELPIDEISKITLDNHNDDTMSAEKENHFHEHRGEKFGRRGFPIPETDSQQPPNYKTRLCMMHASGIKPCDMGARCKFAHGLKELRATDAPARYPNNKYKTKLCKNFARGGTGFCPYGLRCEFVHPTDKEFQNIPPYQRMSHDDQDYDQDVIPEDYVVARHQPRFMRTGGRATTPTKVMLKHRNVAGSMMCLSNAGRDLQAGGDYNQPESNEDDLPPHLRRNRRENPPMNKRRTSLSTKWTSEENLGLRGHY
Runt-SMMHC FRET: inhibitors of RUNX1 Runt–CBFb-SMMHC binding, primary screen, biochemical, FRET, Cerulean-Runt, Venus-CBFb-SMMHC, uHTS. AID 1434, 2008. Cerulean-Runt/Venus-CBFb-SMMHC FRET ratio 530/480, 1 h. 220,000 compounds, 0.74% hits. inhibition, % at 20 µM;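 active = mean inhibition across duplicate retests at 20 µM reaching about 50%, limit read from the data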;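 note: inhibitors lower the FRET ratio by blocking Runt binding to CBFb-SMMHC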
Runt-CBFb FRET: inhibitors of RUNX1 Runt–CBFb binding, primary screen, biochemical, FRET, Cerulean-Runt, Venus-CBFb, uHTS; 220,000 compounds, 0.46% hits; AID 1496, 2009; Cerulean-Runt/Venus-CBFb FRET ratio 530/480, 1 h; inhibition, % at 20 µM;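 active = inhibition over about 50% at 20 µM in the single-dose screen, limit read from the data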
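Assay system: Cerulean-Runt domain / Medium: Tris 50 mM pH 7.5, KCl, K2SO4, 0.01% BSA / Timing: protein complex preformed 1 h, compound exposure 1 h, room temperature, dark / Measured by: FRET, excitation 422 nm, emission at 530 and 480 nm / Evaluation: loss of energy transfer signal / Control set: 5 µM unlabeled CBFb as full-inhibition high control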
RanGTP-Imp inh: inhibitors of RanGTP-importin-beta interaction, primary screen, biochemical, FRET, CFP-Ran, YFP-importin-beta, homogeneous | Ran GTPase (GTP-bound) - importin-beta complex | cell-free CFP-Ran/YFP-importin-beta FRET ratio | inhibition, % (no concentration beside the values) | 300,000 compounds, 1.1% hits | AID 2216, 2009;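 active = more than half of the replicate wells show a fall in the fluorescence ratio signal beyond about 16%, limit read from the data, passing the limit was not always enough; inconclusive = exactly half of the replicate wells pass the set limit; inactive = fewer than half of replicates pass the limit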
KLK7 zymogen act: proKLK7 zymogen activators, primary screen, biochemical, fluorescence intensity; Kallikrein-7 (Homo sapiens), P49862; purified proKLK7, EDANS-DABCYL substrate fluorescence; 100% is mature enzyme control, 0% vehicle; activation, % at 7 µM; 370,000 compounds, 0.9% hits;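 active = activation above the mean of all tested compounds plus 3 SD, computed per campaign excluding outliers beyond control limits, cut at about 13% in these data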
Target sequence (P49862 whole entry, looked up): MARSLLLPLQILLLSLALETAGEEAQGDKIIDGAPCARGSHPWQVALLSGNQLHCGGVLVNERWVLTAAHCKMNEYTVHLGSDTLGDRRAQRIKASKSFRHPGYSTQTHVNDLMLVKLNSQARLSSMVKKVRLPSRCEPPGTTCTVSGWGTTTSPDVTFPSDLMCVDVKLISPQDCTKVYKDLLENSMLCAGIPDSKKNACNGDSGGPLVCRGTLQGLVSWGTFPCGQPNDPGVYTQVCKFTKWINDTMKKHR
KLK7 act conf: proKLK7 zymogen activators, confirmation, biochemical, fluorescence intensity, triplicate; shares compounds with KLK7 zymogen act; purified proKLK7, EDANS-DABCYL substrate fluorescence; scaled: vehicle 0, mature enzyme 100; activation, % at 7 µM; 3,200 compounds, 68% hits;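 active = activation, as change over the incubation, above the mean of all tested compounds plus 3 SD, cut at about 13% in these data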
EDANS-DABCYL int: EDANS-DABCYL substrate optical interference, artefact control for kallikrein-7 zymogen activator project, biochemical, fluorescence intensity, high throughput; shares compounds with KLK7 zymogen act; no enzyme, 4 h; solvent 0%, active enzyme control 100%; activation, % at 7 µM; 3,200 compounds, 80% hits; AID 686952, 2013;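 active = activation above the all-compound mean plus 3 SD, ignoring values outside control-based bounds, cut at about 4.8% in these data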;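 note: value is the 4 h activation minus the activation read at time zero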
K7 EDANS ctr: counter-screen for kallikrein-7 activators: EDANS-DABCYL interference, dose response; 250 compounds, 20% hits; EC50, µM; shares compounds with KLK7 zymogen act; EDANS-DABCYL peptide fluorescence interference, no enzyme; AID 720493;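 active = compounds that raise the fluorescence signal in this interference counterscreen, with EC50 at or below 10 µM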;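 note: intact quenched peptide substrate alone read at 355 nm excitation and 520 nm emission; signal is fluorescence gain from T0 to T4 after four hours at room temperature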
A number is an active result; . = inactive; ? = inconclusive; / = no result shown.

SMILES	MEX-5 binding	Runt-SMMHC FRET	Runt-CBFb FRET	RanGTP-Imp inh	KLK7 zymogen act	KLK7 act conf	EDANS-DABCYL int	others
CCOc1cc2c(C#N)c(N3CCNCC3)nc(N)c2c(N)n1	.	.	.	.	69	67	64
C=CCOc1c2ccc(C(=O)NCc3ccccc3OC)cc2nn1C	.	.	.	.	14	.	15
CCOC(=O)c1cc(-c2cc3ccccc3o2)nc2c1c(=O)[nH]c(=O)n2CCOC	.	.	.	.	19	.	.
C[C@@H]1CN([C@@H](C)CO)C(=O)CCCn2nncc2CO[C@H]1CN(C)C(=O)Nc1ccnc(N2CCOCC2)c1	/	/	/	/	.	/	/
CCOC(=O)[C@@]12CCC3=C1N(CCC3)C(=O)[C@H](CC(=O)N1CCSCC1)C2	/	/	/	/	.	/	/
Cc1coc2c1c(C)cc1oc(=O)c(CC(=O)NCCCN3CCCC3=O)c(C)c12	.	/	/	.	23	.	.
O=S(=O)(Nc1cccc(-c2cn3cccnc3n2)c1)c1ccc(F)cc1	.	.	.	.	58	14	14
CN(C)CCCNc1oc(-c2ccc(Cl)cc2)nc1C#N	.	.	.	.	34	24	21
Cc1ccc(-n2c(SCC(=O)Nc3cccc4ccccc34)nnc2-c2cnccn2)cc1	/	/	/	/	.	/	/
CC1=C(C(=O)N2CCOCC2)CC(CC(=O)NC(c2ccccc2)c2ccccc2)C(=O)N1CCCN1CCCC1=O (centres undefined)	/	/	/	/	.	/	/
CCC(NC(=O)c1ccc2c(c1)c(C)c(C)n2Cc1ccc(Cl)cc1)c1ccccc1 (centres undefined)	/	/	/	/	.	/	/
Cc1ccc(-c2nc(C3CCCN(S(=O)(=O)c4ccc(Cl)s4)C3)no2)cc1 (centres undefined)	/	/	/	/	.	/	/
COc1ccc(CN(C)C[C@@H]2OCCCC[C@H](C)Oc3ccc(NC(=O)Nc4ccc(F)cc4)cc3C(=O)N([C@H](C)CO)C[C@H]2C)cc1	/	/	/	/	.	/	/
c1ccc(OC2CCCCC2N2CCOCC2)cc1 (centres undefined)	/	/	/	/	.	/	/
CCCCn1c(SCC(=O)Nc2cccc(OC)c2)nc2ccc(N3CCOCC3)cc2c1=O	.	.	.	.	.	/	/
CCOC(=O)[C@@]12CN(C(=O)OC(C)(C)C)CC=C1N(Cc1ccc(OC)cc1)C(=O)[C@H]2CC(=O)NCc1cccs1	/	/	/	/	.	/	/
COC(=O)[C@H](NCc1ccc(OC)c(B(O)O)c1)C(C)C	/	/	/	/	.	/	/
CC1(OC(=O)c2ccc(Cl)nc2)C(=O)C=C2C=C(c3ccsc3)OC=C2C1=O (centres undefined)	.	/	/	.	/	/	/
NC(N)=N/N=C(\N=Nc1ccccc1)c1ccc(Cl)cc1	/	/	/	/	.	/	/
CN1CCN(c2ccc(-c3ccc4ccccc4n3)cc2)CC1	.	.	.	.	28	.	.
COc1ccc(NC(=S)N2CCC3CC2c2c(Cl)cccc23)c(OC)c1 (centres undefined)	/	/	/	/	.	/	/
NC(=O)c1sc2nc(N3CCOCC3)c3c(c2c1N)CCCC3	.	.	.	.	20.9	.	.
Nc1nc2nc(-c3ccc(F)cc3)cc(C(F)(F)F)n2n1	.	.	.	.	24	17	16
Cc1cc(NC(=O)COC(=O)c2ccccc2NCCO)no1	/	/	/	/	34	27	24
Nc1nc2nc(-c3cccs3)cc(C(F)(F)F)n2n1	/	91	66	62	82	75	78
SMILES	MEX-5 binding	Runt-SMMHC FRET	Runt-CBFb FRET	RanGTP-Imp inh	KLK7 zymogen act	KLK7 act conf	EDANS-DABCYL int	others
CC(=O)N1CCC(C(=O)N2c3ccccc3N=C(c3ccc(C(F)(F)F)cc3)C2C(=O)NC(C)(C)C)CC1 (centres undefined)	/	/	/	/	32	.	.
Cc1cc(=O)oc2cc(OC(=O)C3CCN(C(=O)c4ccc(F)cc4)CC3)ccc12	.	/	/	.	14	427	378
O=c1c(-c2ccccc2)coc2c(CN3CCCCC3)c(O)ccc12	.	/	/	.	38	65	63
Cc1c(CCC(=O)NCCCN2CCCC2=O)c(=O)oc2cc(O)ccc12	.	/	/	.	73	65	84
CC(C)OCCCn1c(=NC(=O)c2cccs2)c(C#N)cc2c(=O)n3ccccc3nc21	?	81	77	103	54	68	63
O=C(COC(=O)c1cc(Br)ccc1O)NNC(=O)c1cccs1	/	/	/	/	25	21	24
COc1ccc(C(=O)Nc2cc(OC)c(Cl)cc2Cl)cc1	.	.	.	.	.	/	/
C=CCN1C(=O)/C(=C\c2cccc(OC(=O)c3ccco3)c2)SC1=S	.	/	/	.	.	/	/
CCOC(=O)c1cnc(N2CCN(C(=O)OCC)CC2)[nH]c1=O	.	.	.	.	.	/	/
CSc1nc(-c2ccc(Cl)cc2)c(C#N)c(=O)n1C	.	.	.	.	.	/	/
CCc1cc2c(=O)c(Oc3ccccc3F)c(C)oc2c(CN(C)C)c1O	.	.	.	.	63	72	74
CCC1CCCN1Cn1cnc2c([nH]c3ccc(OC)cc32)c1=O (centres undefined)	.	.	.	.	27	.	11
N#C/C(=C/c1ccc(C(=O)O)cc1)C(=O)NCc1ccccc1	.	.	.	.	.	/	/
CC(C)(C)OC(=O)NCCCCC1=CC2=CC(=O)C(C)(O)C(=O)C2=CO1 (centres undefined)	.	/	/	.	.	/	/
CCOC(=O)C1CCN(C(=O)c2cc3c(=O)n4ccccc4nc3n2C)CC1	.	51	.	?	78	64	64
COc1cc2c(C#N)c(N3CCOCC3)nc(N)c2c(N)n1	.	.	.	?	22	21	23
N=c1c(C(=O)NCc2ccccc2)cc2c(=O)n3ccccc3nc2n1CCCN1CCOCC1	/	.	58	/	13	.	.
CCN(C(=O)CSc1nnc(C)n1-c1ccc(C)cc1)c1c(N)n(Cc2ccccc2)c(=O)[nH]c1=O	/	/	/	/	.	/	/
Cc1cc2ccccc2cc1CN1CCOCC1	.	.	.	.	.	/	/
Cc1cccc(S(=O)(=O)N2C[C@@H](O)COC[C@@H]3O[C@H](CC(=O)NCCCN4CCOCC4)CC[C@H]32)c1	/	/	/	/	.	/	/

Screening data from PubChem BioAssay.
